# Data from ChEMBL document CHEMBL4364268, “Carvacrol prodrugs as novel antimicrobial agents” (Eur J Med Chem, 2019).
# What was measured:
# Candida albicans [1] = experiment: Antifungal activity against Candida albicans after 24 hrs by EUCAST method; type: functional
# [2] = n-Octanol/water partition coefficient, log P of compound by HPLC analysis; type: physicochemical
# [3] = Stability in human plasma by HPLC analysis; type: ADME, cell-free
# Summary of the method: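 Compound stock was added to 80% human plasma (diluted with 0.02 M phosphate buffer, pH 7.4) at 37 °C. Samples taken over time were stopped with 0.01 M HCl in methanol and centrifuged 5 min at 5000 g. Supernatant was analysed by HPLC-UV at 274 nm (C18, water/ACN + 0.1% TFA, isocratic, 1 mL/min).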
# [4] = Aqueous solubility of compound at 50 mg after 1 hr by HPLC analysis; type: physicochemical; details: water
# Candida dubliniensis = experiment: Antifungal activity against Candida dubliniensis CBS7987 assessed as zone of inhibition by disc diffusion method; type: functional
# Summary of the method: (§1)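 Disc diffusion on potato dextrose medium with 0.8% agar against Candida strains. Fluconazole and amphotericin B served as positive controls. Inhibition zone was measured in mm.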
# Nakaseomyces glabratus = experiment: Antifungal activity against Candida glabrata ATCC 2001 assessed as zone of inhibition by disc diffusion method; type: functional; summary of the method: as §1
# Candida parapsilosis = experiment: Antifungal activity against Candida parapsilosis ATCC 22019 assessed as zone of inhibition by disc diffusion method; type: functional; summary of the method: as §1
# Candida tropicalis = experiment: Antifungal activity against Candida tropicalis KUEN 1025 assessed as zone of inhibition by disc diffusion method; type: functional; summary of the method: as §1
# Candida albicans [5] = experiment: Antifungal activity against Candida albicans ATCC 10231 assessed as zone of inhibition by disc diffusion method; type: functional; summary of the method: as §1
# Blood = experiment: Antioxidant activity in human blood assessed as total antioxidant capacity at 10 uM after 48 hrs (reference value: 6.3 +/- 0.5); type: functional
# Streptococcus pyogenes = experiment: Antibacterial activity against Streptococcus pyogenes incubated for 18 to 24 hrs by CLSI-based broth microdilution method; type: functional
# Acinetobacter baumannii = experiment: Antibacterial activity against Acinetobacter baumannii incubated for 18 to 24 hrs by CLSI-based broth microdilution method; type: functional
# Pseudomonas aeruginosa = experiment: Antibacterial activity against Pseudomonas aeruginosa incubated for 18 to 24 hrs by CLSI-based broth microdilution method; type: functional
# Klebsiella pneumoniae = experiment: Antibacterial activity against Klebsiella pneumoniae incubated for 18 to 24 hrs by CLSI-based broth microdilution method; type: functional
# Escherichia coli = experiment: Antibacterial activity against Escherichia coli incubated for 18 to 24 hrs by CLSI-based broth microdilution method; type: functional
# Streptococcus agalactiae = experiment: Antibacterial activity against Streptococcus agalactiae incubated for 18 to 24 hrs by CLSI-based broth microdilution method; type: functional
# Streptococcus pneumoniae = experiment: Antibacterial activity against Streptococcus pneumoniae incubated for 18 to 24 hrs by CLSI-based broth microdilution method; type: functional
# Enterococcus faecalis = experiment: Antibacterial activity against Enterococcus faecalis incubated for 18 to 24 hrs by CLSI-based broth microdilution method; type: functional
# [6] = test system: Staphylococcus epidermidis; experiment: Antibacterial activity against Staphylococcus epidermidis incubated for 18 to 24 hrs by CLSI-based broth microdilution method; type: functional
# Staphylococcus aureus = experiment: Antibacterial activity against Staphylococcus aureus incubated for 18 to 24 hrs by CLSI-based broth microdilution method; type: functional
smiles,measurement,setting,value
Cc1ccc(C(C)C)cc1OC(=O)CCC(=O)N[C@@H](CCCNC(=N)N)C(=O)O,MIC,Candida albicans [1],> 6400 µg/mL
Cc1ccc(C(C)C)cc1OC(=O)CCC(=O)N[C@@H](CCCCN)C(=O)O,MIC,Candida albicans [1],> 6400 µg/mL
Cc1ccc(C(C)C)cc1OC(=O)CCCC(=O)NCC(=O)O,MIC,Candida albicans [1],> 6400 µg/mL
Cc1ccc(C(C)C)cc1OC(=O)CCCC(=O)O,MIC,Candida albicans [1],> 6400 µg/mL
Cc1ccc(C(C)C)cc1OC(=O)CCC(=O)NCC(=O)O,MIC,Candida albicans [1],6400 µg/mL
Cc1ccc(C(C)C)cc1OC(=O)CCCC(=O)N[C@@H](CCCNC(=N)N)C(=O)O,MIC,Candida albicans [1],> 6400 µg/mL
Cc1ccc(C(C)C)cc1OC(=O)CCC(=O)N[C@@H](Cc1c[nH]cn1)C(=O)O,logP,[2],< 2.4
same,MIC,Candida albicans [1],> 6400 µg/mL
Cc1ccc(C(C)C)cc1OC(=O)CCCC(=O)N[C@@H](CCCCN)C(=O)O,MIC,Candida albicans [1],> 6400 µg/mL
CC(C)=CCC[C@@H](C)CC(=O)Oc1cc(C(C)C)ccc1C,MIC,Candida albicans [1],> 6400 µg/mL
CC(C)=CC(=O)Oc1cc(C(C)C)ccc1C,MIC,Candida albicans [1],> 6400 µg/mL
CC(C)=CCOc1cc(C(C)C)ccc1C,K,[3],0.0294 h⁻¹
Cc1ccc(C(C)C)cc1OC(=O)CCC(=O)NCCN.Cl,MIC,Candida albicans [1],3200 µg/mL
Cc1ccc(C(C)C)cc1OC(=O)CCCC(=O)N[C@@H](Cc1c[nH]cn1)C(=O)O,logP,[2],< 2.4
same,solubility at 1 h,[4],3330 µg/mL
same,MIC,Candida albicans [1],> 6400 µg/mL
Cc1ccc(C(C)C)cc1OC(=O)CCC(=O)NCCN(C)C.Cl,MIC,Candida albicans [1],> 6400 µg/mL
CC(C)=CCC/C(C)=C/COc1cc(C(C)C)ccc1C,K,[3],0.1716 h⁻¹
Cc1ccc(C(C)C)cc1OC(=O)CCCC(=O)NCCN.Cl,MIC,Candida albicans [1],> 6400 µg/mL
CC(C)=CCC/C(C)=C/C(=O)Oc1cc(C(C)C)ccc1C,MIC,Candida albicans [1],> 6400 µg/mL
CC(C)=CCC/C(C)=C/CC/C(C)=C/COc1cc(C(C)C)ccc1C,MIC,Candida albicans [1],> 6400 µg/mL
Cc1ccc(C(C)C)cc1OC(=O)CCCC(=O)NCCN(C)C.Cl,MIC,Candida albicans [1],> 6400 µg/mL
C[C@@H]1[C@H](O)[C@@H](C)/C=C/C=C/C=C/C=C/C=C/C=C/C=C/[C@H](O[C@@H]2O[C@H](C)[C@@H](O)[C@H](N)[C@@H]2O)C[C@@H]2O[C@](O)(C[C@@H](O)C[C@@H](O)[C@H](O)CC[C@@H](O)C[C@@H](O)CC(=O)O[C@H]1C)C[C@H](O)[C@H]2C(=O)O [AMPHOTERICIN B],inhibition zone (IZ),Candida dubliniensis,10 mm
same,inhibition zone (IZ),Nakaseomyces glabratus,12 mm
same,inhibition zone (IZ),Candida parapsilosis,9 mm
same,inhibition zone (IZ),Candida tropicalis,10 mm
same,inhibition zone (IZ),Candida albicans [5],10 mm
O=C1O[C@H]([C@@H](O)CO)C(O)=C1O [ASCORBIC ACID],Activity,Blood,19.4
Cc1ccc(C(C)C)cc1O [CARVACROL],logP,[2],3.5
same,inhibition zone (IZ),Candida dubliniensis,7 mm
same,inhibition zone (IZ),Nakaseomyces glabratus,8 mm
same,inhibition zone (IZ),Candida parapsilosis,7 mm
same,inhibition zone (IZ),Candida tropicalis,10 mm
same,inhibition zone (IZ),Candida albicans [5],9 mm
same,MIC,Candida albicans [1],1250 µg/mL
same,MIC,Streptococcus pyogenes,64 to 256 µg/mL
same,MIC50,Streptococcus pyogenes,128 µg/mL
same,MIC90,Streptococcus pyogenes,256 µg/mL
same,MIC,Acinetobacter baumannii,64 to 256 µg/mL
same,MIC50,Acinetobacter baumannii,128 µg/mL
same,MIC90,Acinetobacter baumannii,256 µg/mL
same,MIC,Pseudomonas aeruginosa,≥ 512 µg/mL
same,MIC50,Pseudomonas aeruginosa,> 512 µg/mL
same,MIC90,Pseudomonas aeruginosa,> 512 µg/mL
same,MIC,Klebsiella pneumoniae,512 µg/mL
same,MIC50,Klebsiella pneumoniae,512 µg/mL
same,MIC90,Klebsiella pneumoniae,512 µg/mL
same,MIC,Escherichia coli,256 µg/mL
same,MIC50,Escherichia coli,256 µg/mL
same,MIC90,Escherichia coli,256 µg/mL
same,MIC,Streptococcus agalactiae,256 to 512 µg/mL
same,MIC50,Streptococcus agalactiae,256 µg/mL
same,MIC90,Streptococcus agalactiae,512 µg/mL
same,MIC,Streptococcus pneumoniae,64 to 256 µg/mL
same,MIC50,Streptococcus pneumoniae,128 µg/mL
same,MIC90,Streptococcus pneumoniae,256 µg/mL
same,MIC,Enterococcus faecalis,128 to 512 µg/mL
same,MIC50,Enterococcus faecalis,256 µg/mL
same,MIC90,Enterococcus faecalis,256 µg/mL
same,MIC,[6],256 µg/mL
same,MIC50,[6],256 µg/mL
same,MIC90,[6],256 µg/mL
same,MIC,Staphylococcus aureus,256 µg/mL
same,MIC50,Staphylococcus aureus,256 µg/mL
same,MIC90,Staphylococcus aureus,256 µg/mL
OC(Cn1cncn1)(Cn1cncn1)c1ccc(F)cc1F [FLUCONAZOLE],MIC,Candida albicans [1],250 µg/mL
